Laboratory results published in ChEMBL document CHEMBL1240425, “Design and synthesis of chloroquine analogs with anti-breast cancer property” (Eur J Med Chem, 2010).

Experiments:
[1] = Antiproliferative activity against human MCF10A cells after 48 hrs by SRB assay; type: cell-based, MCF-10A
Outline: (§1)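 Cells (5000–10,000/well) preincubated 24 h at 37 °C, 5% CO2; MCF10A kept in mammary epithelial basal medium with MEGM supplements. Seven concentrations from 2–10-fold serial dilutions, with ≤0.1% DMSO vehicle control, were given for 48 h. Cells were TCA-fixed (10% final), then stained with 0.4% SRB. Dye was solubilized in 10 mM Tris base and read at 515–564 nm. GI50 came from variable-slope sigmoidal fits, triplicates, ≥2 experiments.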

MCF7 [2] = assay: Antiproliferative activity against human p53+/- MCF7 cells after 48 hrs by SRB assay; type: functional; conditions: MCF7, 48 h; outline: as §1
MDA-MB-231 [3] = assay: Antiproliferative activity against human p53, pRB mutant and estrogen receptor deficient MDA-MB-231 cells after 48 hrs by SRB assay; type: functional; conditions: MDA-MB-231, 48 h; outline: as §1
MCF7 [4] = assay: Ratio of compound GI50 to cisplatin GI50 for human p53+/- MCF7 cells after 48 hrs by SRB assay; type: functional
MDA-MB-231 [5] = assay: Ratio of compound GI50 to cisplatin GI50 for human p53, pRB mutant and estrogen receptor deficient MDA-MB-231 cells after 48 hrs by SRB assay; type: functional
MCF7 [6] = assay: Ratio of GI50 for human MCF10A cells to GI50 for human p53+/- MCF7 cells
MDA-MB-231 [7] = assay: Ratio of GI50 for human MCF10A cells to GI50 for human p53, pRB mutant and estrogen receptor deficient MDA-MB-231 cells

Row | Compound | GI50 at 48 h [1] [µM] | GI50 (MCF7 [2]) [µM] | GI50 (MDA-MB-231 [3]) [µM] | RatioGI50 (MCF7 [4]) | RatioGI50 (MDA-MB-231 [5]) | RatioGI50 (MCF7 [6]) | RatioGI50 (MDA-MB-231 [7])
1 | Clc1ccc2c(NCCCN3CCCC3)ccnc2c1 | 45.8 | 21.4 | 29.8 |  |  |  | 
2 | Clc1ccc2c(NCCCN3CCOCC3)ccnc2c1 | 86.5 | 17.2 | 40.2 |  |  |  | 
3 | CN1CCN(CCCNc2ccnc3cc(Cl)ccc23)CC1 | 16.7 | 17.1 | 19.1 |  |  |  | 
4 | Clc1ccc2c(NCCCN3CCN(c4ccccc4)CC3)ccnc2c1 | 12.6 | 12.8 | 15.9 |  |  |  | 
5 | Clc1ccc2c(NCCCN3CCN(c4ccnc5cc(Cl)ccc45)CC3)ccnc2c1 | 8.72 | 5.42 | 7.52 |  |  |  | 
6 | FC(F)(F)c1ccc2c(N3CCN(CCCNc4ccnc5cc(Cl)ccc45)CC3)ccnc2c1 | 12.9 | 4.99 | 6.33 | 5.16 | 3.7 | 2.58 | 2.03
7 | O=C1C(=O)N(CCCNc2ccnc3cc(Cl)ccc23)c2ccccc21 | 35.9 | 23.5 | 47.6 |  |  |  | 
8 | O=C1C(=O)N(CCCNc2ccnc3cc(Cl)ccc23)c2cccc(Cl)c21 | 84.8 | 46.7 | 55.6 |  |  |  | 
9 | O=C1C(=O)N(CCCNc2ccnc3cc(Cl)ccc23)c2cccc(Br)c21 | 20.8 | 6.57 | 16.8 |  |  |  | 
10 | O=C1C(=O)N(CCCNc2ccnc3cc(Cl)ccc23)c2cc(Cl)ccc21 | 6.88 | 7.36 | 15.8 |  |  |  | 
11 | O=C1C(=O)N(CCCNc2ccnc3cc(Cl)ccc23)c2cc(Br)ccc21 | 19.9 | 16.6 | 35 |  |  |  | 
12 | FC(F)(F)c1ccc2c(NCCCN3CCCC3)ccnc2c1 | 58.6 | 36.8 | 70.4 |  |  |  | 
13 | FC(F)(F)c1ccc2c(NCCCN3CCCCC3)ccnc2c1 | 48.8 | 32.6 | 38.6 |  |  |  | 
14 | FC(F)(F)c1ccc2c(NCCCN3CCOCC3)ccnc2c1 | 26.5 | 38.8 | 79.8 |  |  |  | 
15 | CN1CCN(CCCNc2ccnc3cc(C(F)(F)F)ccc23)CC1 | 51.7 | 30.8 | 43.3 |  |  |  | 
16 | FC(F)(F)c1ccc2c(NCCCN3CCN(c4ccccc4)CC3)ccnc2c1 | 19.8 | 8.75 | 9.9 |  |  |  | 
17 | FC(F)(F)c1ccc2c(NCCCN3CCN(c4ccnc5cc(Cl)ccc45)CC3)ccnc2c1 | 8.84 | 4.6 | 4.31 |  |  | 1.92 | 2.05
18 | FC(F)(F)c1ccc2c(NCCCN3CCN(c4ccnc5cc(C(F)(F)F)ccc45)CC3)ccnc2c1 | 30 | 17.2 | 25.7 |  |  |  | 
19 | O=C1C(=O)N(CCCNc2ccnc3cc(C(F)(F)F)ccc23)c2ccccc21 | 46.8 | 45.3 | 54.1 |  |  |  | 
20 | O=C1C(=O)N(CCCNc2ccnc3cc(C(F)(F)F)ccc23)c2cccc(Cl)c21 | 20.2 | 18.8 | 50.2 |  |  |  | 
21 | O=C1C(=O)N(CCCNc2ccnc3cc(C(F)(F)F)ccc23)c2cccc(Br)c21 | 33.7 | 34.4 | 49.4 |  |  |  | 
22 | O=C1C(=O)N(CCCNc2ccnc3cc(C(F)(F)F)ccc23)c2cc(Cl)ccc21 | 25.2 | 14.3 | 17.4 |  |  |  | 
23 | O=C1C(=O)N(CCCNc2ccnc3cc(C(F)(F)F)ccc23)c2cc(Br)ccc21 | 14.6 | 7.98 | 18.9 |  |  |  | 
24 | CCN(CC)CCCNc1ccnc2cc(Cl)ccc12 | 65.3 | 17.9 | 27.8 |  |  |  | 
25 | Clc1ccc2c(NCCCN3CCCCC3)ccnc2c1 | 47.8 | 17.7 | 38 |  |  |  | 
26 | CCN(CC)CCCNc1ccnc2cc(C(F)(F)F)ccc12 | 45.8 | 20.6 | 57.1 |  |  |  | 
27 | CCN(CC)CCCC(C)Nc1ccnc2cc(Cl)ccc12 (stereo not given) [CHLOROQUINE] | 81.3 |  |  |  |  |  | 
